Experimental data taken from ChEMBL document CHEMBL5661970 (Cancer Res, 2006).
Active and inactive are the calls of the source. No cut-off for these calls is given here.

How the values were obtained:
[1] = tested on: PC-3; experiment: Antitumor activity against human PC-3 cells xenografted in gamma-irradiation induced RH-rnu/rnu athymic rat assessed as tumor growth inhibition at 0.2 mg/kg, po administered once daily for 2 weeks and measured on day 14 relative to control; assay type: functional; conditions: PC-3, light or radiation study, 336 h, read-out: TGI
[2] = tested on: HUVEC; experiment: Inhibition of cell migration in VEGF-induced serum-starved human HUVEC cells at >= 10 nmol/L incubated for 22 hrs by calcein AM staining based fluorescence plate reader analysis; assay type: functional
Summary of the method: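 HUVECs starved 5 h in EBM-2 with 0.1% BSA, placed in upper chamber of microchamber plate; lower chamber held 10 ng/mL VEGF, 0.1% FBS, 0.1% BSA. Compound in both chambers. After 22 h, migrated cells stained with 4 μg/mL calcein AM, read at 485/530 nm; 100%/0% set with/without VEGF in 0.1% DMSO; n = 10.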

[3] = Half life in F344/N JcL-rnu athymic rat at 1 mg/kg, po measured upto 72 hrs by HPLC-MS/MS analysis; assay type: ADME, organism-based; conditions: in vivo
Summary of the method: (§1)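 Female F344/N JcL-rnu rats, four per group, single p.o. dose suspended in 0.5% methyl cellulose. Tail-vein blood sampled at set times to 72 h. Serum spiked with internal standard, deproteinated with acetonitrile, analysed by HPLC-MS/MS. Parameters derived by noncompartmental analysis.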

[4] = target: T1, Mitogen-activated protein kinase 1 (Homo sapiens, UniProt P28482); experiment: Inhibition of ERK2 phosphorylation in bFGF-stimulated serum-starved human HUVEC cells by immunoblotting analysis; assay type: cell-based
T1 sequence (P28482 whole entry): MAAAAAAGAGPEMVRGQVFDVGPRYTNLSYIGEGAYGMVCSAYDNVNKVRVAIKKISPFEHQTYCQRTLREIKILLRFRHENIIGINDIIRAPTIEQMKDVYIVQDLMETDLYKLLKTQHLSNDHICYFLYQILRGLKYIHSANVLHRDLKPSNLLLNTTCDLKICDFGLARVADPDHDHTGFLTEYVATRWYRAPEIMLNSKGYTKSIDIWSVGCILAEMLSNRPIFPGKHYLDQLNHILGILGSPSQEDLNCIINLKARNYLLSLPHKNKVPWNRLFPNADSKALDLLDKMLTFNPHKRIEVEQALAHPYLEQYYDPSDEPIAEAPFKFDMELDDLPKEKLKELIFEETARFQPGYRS

[5] = target: Focal adhesion kinase 1 (Homo sapiens, UniProt Q05397); experiment: Inhibition of Fak (unknown origin) in presence of ATP
Chain of Focal adhesion kinase 1 (Q05397 whole entry): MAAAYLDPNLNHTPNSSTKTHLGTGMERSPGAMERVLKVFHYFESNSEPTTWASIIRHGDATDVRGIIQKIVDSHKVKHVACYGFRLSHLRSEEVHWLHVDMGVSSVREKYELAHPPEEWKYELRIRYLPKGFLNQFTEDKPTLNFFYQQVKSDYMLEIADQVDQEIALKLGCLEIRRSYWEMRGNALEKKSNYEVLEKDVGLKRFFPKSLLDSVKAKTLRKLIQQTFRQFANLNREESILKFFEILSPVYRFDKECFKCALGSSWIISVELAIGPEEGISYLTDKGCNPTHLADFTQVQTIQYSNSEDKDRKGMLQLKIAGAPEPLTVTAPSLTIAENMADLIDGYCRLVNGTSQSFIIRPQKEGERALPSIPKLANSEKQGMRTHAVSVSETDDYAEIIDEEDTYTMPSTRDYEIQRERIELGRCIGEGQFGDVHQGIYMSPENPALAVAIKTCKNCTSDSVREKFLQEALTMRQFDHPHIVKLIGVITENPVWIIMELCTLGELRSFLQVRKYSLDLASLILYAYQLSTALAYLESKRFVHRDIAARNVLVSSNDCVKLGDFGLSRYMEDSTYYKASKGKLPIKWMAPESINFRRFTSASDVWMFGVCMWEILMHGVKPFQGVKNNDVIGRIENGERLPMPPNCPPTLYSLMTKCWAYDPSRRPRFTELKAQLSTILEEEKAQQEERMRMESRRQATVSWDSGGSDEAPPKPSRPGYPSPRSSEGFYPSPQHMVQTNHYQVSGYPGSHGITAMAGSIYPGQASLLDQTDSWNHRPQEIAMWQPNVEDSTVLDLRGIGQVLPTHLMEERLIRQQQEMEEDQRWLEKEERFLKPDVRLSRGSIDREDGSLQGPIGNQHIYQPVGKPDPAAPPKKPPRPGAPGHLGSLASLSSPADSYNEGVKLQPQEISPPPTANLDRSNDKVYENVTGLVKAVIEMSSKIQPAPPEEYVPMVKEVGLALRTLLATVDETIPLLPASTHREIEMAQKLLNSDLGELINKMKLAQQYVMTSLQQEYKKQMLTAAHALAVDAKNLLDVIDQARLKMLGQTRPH
Summary of the method: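 Cell-free kinase assay using recombinant tyrosine kinases with 1 μmol/L ATP, run in quadruplicate. IC50 values determined.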

[6] = tested on: A549; experiment: Antitumor activity against human A549 cells xenografted in F344/N Jcl-rnu athymic rat assessed as tumor regression at 0.2 mg/kg, po relative to control
[7] = target: T1, Mitogen-activated protein kinase 1; experiment: Inhibition of ERK2 phosphorylation in VEGF-stimulated serum-starved human HUVEC cells by immunoblotting analysis; assay type: cell-based
Summary of the method: (§2)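 HUVECs serum-starved, treated with inhibitor (DMSO stock diluted in medium), then stimulated with VEGF. Lysates run on SDS-PAGE and immunoblotted with anti-phospho-p44/42 MAPK antibody. Four independent experiments.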

[8] = Cmax in F344/N JcL-rnu athymic rat at 0.2 mg/kg, po measured upto 72 hrs by HPLC-MS/MS analysis; assay type: ADME, organism-based; conditions: in vivo; summary of the method: as §1
[9] = tested on: Calu-6; experiment: Antitumor activity against human Calu-6 cells xenografted in RH-rnu/rnu athymic rat assessed as decrease in capillary permeability in tumor at 1.0 mg/kg, po measured on day 13 by DCE-MRI analysis relative to control; assay type: functional; set-up: scale not given: the % may be the effect or the level left
[10] = Apparent oral clearance in F344/N JcL-rnu athymic rat at 5 mg/kg, po measured upto 72 hrs by HPLC-MS/MS analysis; assay type: ADME, organism-based; conditions: in vivo; summary of the method: as §1
[11] = AUC (0-infinity) in F344/N JcL-rnu athymic rat at 5 mg/kg, po measured upto 72 hrs by HPLC-MS/MS analysis; assay type: ADME, organism-based; conditions: in vivo
Summary of the method: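 Female athymic rats, four per group, given a single oral dose suspended in 0.5% methyl cellulose in water. Tail-vein blood was drawn at set times up to 72 h. Serum was spiked with internal standard, deproteinated with acetonitrile and analysed by HPLC-MS/MS. AUCinf came from noncompartmental analysis.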

[12] = tested on: Calu-6; experiment: Antitumor activity against human Calu-6 cells xenografted in RH-rnu/rnu athymic rat assessed as larger enclosed median lumen area by the halos in tumor by measuring vessel diameter at 1 mg/kg, po administered for 14 days by H33342 dye based fluorescence microscopic analysis; assay type: functional; conditions: time 14 day
Summary of the method: (§3)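 Calu-6 tumor-bearing athymic rats, three per group, received oral drug at 0.2 or 1 mg/kg or vehicle on days 0-13. They were killed 1 min after i.v. H33342 at 20 mg/kg on day 13. 10 µm cryosections were cut from five tumor levels at least 200 µm apart and examined under UV epifluorescence. The major axis of fluorescent halos around vessels was measured by image analysis, with a Mann-Whitney test.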

[13] = tested on: HUVEC; experiment: Antiproliferative activity against VEGF-induced human HUVEC cells assessed as cell viability incubated for 72 hrs by WST-1 assay
[14] = tested on: Calu-6; experiment: Antitumor activity against human Calu-6 cells xenografted in RH-rnu/rnu athymic rat assessed as larger enclosed median lumen area by the halos in tumor by measuring vessel diameter at 0.2 mg/kg, po administered for 14 days by H33342 dye based fluorescence microscopic analysis; assay type: functional; conditions: time 14 day; summary of the method: as §3
[15] = Apparent oral clearance in F344/N JcL-rnu athymic rat at 0.04 mg/kg, po measured upto 72 hrs by HPLC-MS/MS analysis; assay type: ADME, organism-based; conditions: in vivo; summary of the method: as §1
[16] = tested on: BXPC-3; experiment: Antitumor activity against human BXPC-3 cells xenografted in gamma-irradiation induced RH-rnu/rnu athymic rat assessed as tumor growth inhibition at 1.0 mg/kg, po administered once daily for 2 weeks and measured on day 13 relative to control; assay type: functional; conditions: BXPC-3, light or radiation study, 336 h, read-out: TGI
Summary of the method: (§4)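 Rats were γ-irradiated with 7 Gy whole body, and 24 h later received s.c. tumor cells. Fragments (20-30 mg) from ~1,500 mm3 tumors were then implanted s.c. into irradiated athymic rats. Oral dosing at 0.2 or 1 mg/kg or vehicle ran once daily for 2 weeks from day 0. Tumors were measured with calipers twice weekly (length×width²×0.5). TGI% was taken versus vehicle on day 14 (BxPC-3: day 13), with an unpaired t test on RTV.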

[17] = tested on: Calu-6; experiment: Antitumor activity against human Calu-6 cells xenografted in RH-rnu/rnu athymic rat assessed as increased pericyte coverage at 1 mg/kg, po administered for 14 days by immunofluorescence staining analysis relative to control; assay type: functional; conditions: time 14 day
Summary of the method: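 Calu-6 xenografted athymic rats were randomized at 273-275 mm3 and dosed orally for 2 weeks. Paraffin sections were double-stained with anti-CD31 and Cy3-anti-α-smooth muscle actin. Pericyte-associated endothelial cells were counted in six fields per tumor, with six tumors per group and Dunnett's test.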

[18] = Apparent oral clearance in F344/N JcL-rnu athymic rat at 1 mg/kg, po measured upto 72 hrs by HPLC-MS/MS analysis; assay type: ADME, organism-based; conditions: in vivo; summary of the method: as §1
[19] = Tmax in F344/N JcL-rnu athymic rat at 5 mg/kg, po measured upto 72 hrs by HPLC-MS/MS analysis; assay type: ADME, organism-based; conditions: in vivo; summary of the method: as §1
[20] = tested on: Calu-6; experiment: Antitumor activity against human Calu-6 cells xenografted in RH-rnu/rnu athymic rat assessed as increased ratio of enlarged vessels with >100 uM diameter in tumor at 0.2 mg/kg, po administered for 14 days by H33342 dye based fluorescence microscopic analysis relative to control; assay type: functional; conditions: time 14 day; summary of the method: as §3
[21] = target: T2, Mitogen-activated protein kinase 3 (Homo sapiens, UniProt P27361); experiment: Inhibition of ERK1 phosphorylation in VEGF-stimulated serum-starved human HUVEC cells by immunoblotting analysis; assay type: cell-based; summary of the method: as §2
T2 sequence (P27361 whole entry): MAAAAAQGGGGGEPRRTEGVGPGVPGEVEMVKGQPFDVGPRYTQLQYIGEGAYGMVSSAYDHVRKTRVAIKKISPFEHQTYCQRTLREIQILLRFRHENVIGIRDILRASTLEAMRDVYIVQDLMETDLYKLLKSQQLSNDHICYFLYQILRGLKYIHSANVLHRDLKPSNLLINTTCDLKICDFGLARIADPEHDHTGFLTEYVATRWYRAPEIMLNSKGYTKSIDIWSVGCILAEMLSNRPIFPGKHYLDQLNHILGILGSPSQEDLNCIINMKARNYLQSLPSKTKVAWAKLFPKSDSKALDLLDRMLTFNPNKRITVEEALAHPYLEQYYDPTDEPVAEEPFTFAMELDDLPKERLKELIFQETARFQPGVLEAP

[22] = target: T2, Mitogen-activated protein kinase 3; experiment: Inhibition of ERK1 phosphorylation in EGF-stimulated serum-starved human HUVEC cells by immunoblotting analysis; assay type: cell-based
[23] = tested on: Calu-6; experiment: Antitumor activity against human Calu-6 cells xenografted in gamma-irradiation induced RH-rnu/rnu athymic rat assessed as tumor growth inhibition at 1.0 mg/kg, po administered once daily for 2 weeks and measured on day 14 relative to control; assay type: functional; conditions: Calu-6, light or radiation study, 336 h, read-out: TGI; summary of the method: as §4

In the case of `COc1cc2nccc(Oc3ccc(NC(=O)Nc4cc(C)on4)c(Cl)c3)c2cc1OC` [TIVOZANIB], the inhibition in vivo at 0.2 mg/kg [1] is reported as 73.6%, the inhibition [2] is reported as “Active” and the half-life [3] is reported as 8.13 h. The inhibition [4] was “inactive”, the IC50 [5] was over 1000 nM and the tumor regression % at 0.2 mg/kg [6] was 2%. The IC50 [7] was 0.18 nM, the Cmax [8] was 0.108 µg/mL and the Activity [9] was 61%. It also gave a CL/F [10] of 0.113 L/h/kg, an AUC(0-inf) [11] of 44.5 µg·h/mL and an Activity [12] of 65.8 um. For the same compound, the IC50 [13] was 0.67 nM, the Activity [14] was 57.9 um and the CL/F [15] was 0.122 L/h/kg. For the same compound, the inhibition in vivo at 1 mg/kg [16] was 93.5%, the Activity [17] was 50.5% and the CL/F [18] was 0.132 L/h/kg. It also gave a Tmax [19] of 3.5 h, an Activity [20] of 24.3% and an IC50 [21] of 0.13 nM. For the same compound, the inhibition [22] was “inactive” and the inhibition in vivo at 1 mg/kg [23] was 99.2%.
